Measurements: ChEMBL document CHEMBL1123966, “Ring-substituted [1,2-bis(4-hydroxyphenyl)ethylenediamine]dichloroplatinum (II) complexes: compounds with a selective effect on the hormone-dependent mammary carcinoma” (1988)

Key:
[1] = Cell growth inhibition of MXT-ER+ breast cancer cells at a dose of 13.4 mg/kg; type: functional, organism-based; parameters: dose 13.4 mg/kg; conditions: Mus musculus, Cancer cell lines
Outline: (§1)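 Hormone-dependent MXT mammary carcinoma (ER+) model. Equimolar doses (2 × 10⁻⁵ M/kg) were given sc three times weekly (Mon, Wed, Fri) as a solution or suspension in polyethylene glycol 400/H₂O (1:1); some agents were given in olive oil. Median tumor weight was taken at the end of 6 weeks of therapy and given as T/C %. Significance was tested by the Wilcoxon-Mann-Whitney U test.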

MDA-MB-231 [2] = experiment: Cell growth inhibition in hormone independent MDA-MB-231 breast cancer cells; type: functional, cell-based; conditions: Homo sapiens
MCF7S [3] = experiment: Incorporation of [3H]- thymidine in hormone dependent MCF-7 breast cancer cells; type: functional, cell-based; conditions: Homo sapiens
Mus musculus [4] = experiment: Median tumor weight of MXT ER+ determined at the end of 6 week therapy at a dose of 13.4 mg/kg; type: functional, organism-based; parameters: dose 13.4 mg/kg
Outline: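 BDF1 mice with hormone-dependent MXT mammary carcinoma (ER+). Equimolar dosing at 2 × 10⁻⁵ M/kg, given sc three times a week (Mon/Wed/Fri) for 6 weeks as a solution or suspension in PEG 400/H₂O 1:1. Median tumor weight was taken at the end of therapy; U test (Wilcoxon, Mann, Whitney).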

MDA-MB-231 [5] = experiment: Incorporation of [3H]- thymidine in hormone independent MDA-MB-231 breast cancer cells; type: functional, cell-based; conditions: Homo sapiens
MDA-MB-231 [6] = experiment: Incorporation of [3H]- thymidine into hormone independent MDA-MB-231 breast cancer cells; type: functional, cell-based; conditions: Homo sapiens
Mus musculus [7] = experiment: Uterotrophic effect in BDF1 mouse at a dose of 13.4 mg/kg; type: functional, organism-based; parameters: dose 13.4 mg/kg; conditions: Uterus
Outline: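 Uterus of BDF1 mice in the MXT ER+ study. Equimolar dosing at 2 × 10⁻⁵ M/kg, sc in PEG 400/H₂O 1:1 three times a week (Mon/Wed/Fri). Uterine response = [uterus dry weight (mg)/body weight (g)] × 100, determined after 6 weeks of therapy; U test.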

[8] = Cell growth inhibition of MXT-ER- breast cancer cells at a dose of 13.4 mg/kg; type: functional, organism-based; parameters: dose 13.4 mg/kg; conditions: Mus musculus, Cancer cell lines
Outline: (§2)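 Hormone-independent MXT mammary carcinoma (ER−) in mice. Equimolar doses (2 × 10⁻⁵ M/kg) were given sc three times a week (Mon, Wed, Fri) in polyethylene glycol 400/H₂O (1:1), or in olive oil for some agents. Median tumor area was measured at the end of a 2-week therapy and expressed as T/C %.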

Mus musculus [9] = species on record: Mus musculus; experiment: Uterotrophic effect in BDF1 mouse measured as([weight of uterus (mg)/body weight (g)] *100); type: functional
Outline: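 Female BDF1 mice carrying MXT ER+ mammary carcinoma were dosed in olive oil, sc, three times a week, for 6 weeks. At the end of therapy, uterotropic effect = [uterus dry weight (mg)/body weight (g)] × 100, given as mean ± SD and as T/C % versus control. Significance was by the U test.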

MCF7S [10] = experiment: Cell growth inhibition in hormone dependent MCF 7 breast cancer cells; type: functional, cell-based; conditions: Homo sapiens
[11] = Cell growth inhibition MXT-ER- breast cancer cells at a dose of 12.9 mg/kg; type: functional, organism-based; parameters: dose 12.9 mg/kg; conditions: Mus musculus, Cancer cell lines; outline: as §2
[12] = Cell growth inhibition MXT-ER+ breast cancer cells at a dose of 12.9 mg/kg; type: functional, organism-based; parameters: dose 12.9 mg/kg; conditions: Mus musculus, Cancer cell lines; outline: as §1
Mus musculus [13] = experiment: Median tumor weight of MXT (mammary carcinoma) ER+ determined at the end of 6 week therapy at a dose of 12.9 mg/kg; type: functional, organism-based; parameters: dose 12.9 mg/kg
Outline: (§3)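 BDF1 mice with hormone-dependent MXT mammary carcinoma (ER+). Equimolar dosing at 2 × 10⁻⁵ M/kg, given sc in olive oil three times a week (Mon/Wed/Fri) for 6 weeks. Median tumor weight was taken at the end of therapy and compared with controls by the Wilcoxon–Mann–Whitney U test.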

Mus musculus [14] = experiment: Uterotrophic effect in BDF1 mouse at a dose of 12.9 mg/kg; type: functional, organism-based; parameters: dose 12.9 mg/kg; conditions: Uterus
Outline: (§4)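 Uterus of BDF1 mice in the MXT ER+ study. Equimolar dosing at 2 × 10⁻⁵ M/kg, sc in olive oil three times a week (Mon/Wed/Fri). Uterine response = [uterus dry weight (mg)/body weight (g)] × 100, determined at the end of the 6-week therapy; U test.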

[15] = Cell growth inhibition of MXT-ER+ breast cancer cells at a dose of 8 mg; type: functional; conditions: Mus musculus; Cancer cell lines; outline: as §1
Mus musculus [16] = species on record: Mus musculus; experiment: Uterotrophic effect in BDF1 mouse at a dose of 8 mg; type: functional, Uterus; outline: as §4
Mus musculus [17] = species on record: Mus musculus; experiment: Median tumor weight of MXT ER+ (mammary carcinoma) determined at the end of 6 week therapy at a dose of 8 mg; type: functional; outline: as §3

Compound | ED50 (MDA-MB-231 [2]) | T/C (MDA-MB-231 [2]) | ED50 (MCF7S [3]) | T/C (MCF7S [3]) | T/C (MDA-MB-231 [5]) | Effect (Mus musculus [9]) | ED50 (MCF7S [10]) | T/C (MCF7S [10]) | other results
meso-7-PtCl2(2-Br) | 4.3 µM | 43% | 1.4 µM | 15% | 13% | 89.3 | 3.1 µM | 30% | T/C [1]: 12%; Med tumor weight (Mus musculus [4]): 57 mg; ED50 (MDA-MB-231 [6]): 1.2 µM; T/C (Mus musculus [7]): 99%; T/C [8]: 65%
meso-3-PtCl2(2-CF3) | 4 µM | 46% | 2.2 µM | 27% | 36% | 70.9 | 5.1 µM | 61% | T/C [11]: 72%; T/C [12]: 78%; Med tumor weight (Mus musculus [13]): 422 mg; ED50 (MDA-MB-231 [5]): 3.2 µM; T/C (Mus musculus [14]): 100%
CC/C(=C(\c1ccccc1)c1ccc(OCCN(C)C)cc1)c1ccccc1 [TAMOXIFEN] |  |  |  |  |  | 72.3 |  |  | T/C [15]: 3%; T/C (Mus musculus [16]): 80%; Med tumor weight (Mus musculus [17]): 16 mg
